According to ChEMBL document CHEMBL1139386, “Discovery of novel CB2 receptor ligands by a pharmacophore-based virtual screening workflow” (J Med Chem, 2009):

Tests used:
[1] = target: T1, Cannabinoid receptor 1 (Homo sapiens, UniProt P21554); test: Binding affinity to CB1 receptor
[2] = target: T2, Cannabinoid receptor 2 (Homo sapiens, UniProt P34972); test: Binding affinity to CB2 receptor
[3] = Selectivity ratio of Ki for CB1 receptor to Ki for CB2 receptor
[4] = species: Homo sapiens; test: Selectivity ratio of Ki for human CB1 receptor to Ki for human CB2 receptor
Outline: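 Ki ratio from radioligand displacement on membranes overexpressing human CB1 (7.16 µg, 0.39 nM radioligand) or CB2 (3.8 µg, 0.11 nM radioligand). Incubation 90 min at 30 °C in Tris/EGTA/MgCl2/BSA buffer, pH 7.4, then GF/C filtration and scintillation counting; nonspecific binding with 10 µM reference ligand. IC50 from Hill plots; three independent experiments in triplicate.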

[5] = target: T1, Cannabinoid receptor 1; test: Displacement of [3H]CP-55940 from human recombinant CB1 receptor
[6] = target: T2, Cannabinoid receptor 2; test: Displacement of [3H]CP-55940 from human recombinant CB2 receptor
Outline: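 Membranes from cells recombinantly overexpressing CB2 (Bmax 4.7 pmol/mg protein), 3.8 µg, in binding buffer (50 mM Tris-HCl, 2.5 mM EGTA, 5 mM MgCl2, 0.5 mg/mL fatty-acid-free BSA, pH 7.4) with 0.11 nM radioligand. Compounds were tested at varying concentrations, with nonspecific binding defined by 10 µM reference ligand. Incubation was 90 min at 30 °C, followed by PEI-soaked GF/C filtration and scintillation counting. Data were normalized and Hill-linearized to give IC50 and Ki (three experiments, triplicate).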

[7] = target: T2, Cannabinoid receptor 2; test: Agonist activity at human CB2 receptor expressed in CHO-K1 cells assessed as forskolin-stimulated cAMP release; assay type: functional, cell-based; settings: filed as partial agonist
Outline: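 CHO-K1 cells expressing hCB2, plated at 3×10^5 cells/mL overnight, were preincubated 10 min in supplement-free RPMI 1640 with 500 µM IBMX. Test compounds were added at several concentrations for 30 min at 37 °C, then 20 µM forskolin for a further 30 min at 37 °C. Intracellular cAMP was read by EFC chemiluminescence, with a high-affinity CB ligand as positive control.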

T1 sequence (P21554 whole entry): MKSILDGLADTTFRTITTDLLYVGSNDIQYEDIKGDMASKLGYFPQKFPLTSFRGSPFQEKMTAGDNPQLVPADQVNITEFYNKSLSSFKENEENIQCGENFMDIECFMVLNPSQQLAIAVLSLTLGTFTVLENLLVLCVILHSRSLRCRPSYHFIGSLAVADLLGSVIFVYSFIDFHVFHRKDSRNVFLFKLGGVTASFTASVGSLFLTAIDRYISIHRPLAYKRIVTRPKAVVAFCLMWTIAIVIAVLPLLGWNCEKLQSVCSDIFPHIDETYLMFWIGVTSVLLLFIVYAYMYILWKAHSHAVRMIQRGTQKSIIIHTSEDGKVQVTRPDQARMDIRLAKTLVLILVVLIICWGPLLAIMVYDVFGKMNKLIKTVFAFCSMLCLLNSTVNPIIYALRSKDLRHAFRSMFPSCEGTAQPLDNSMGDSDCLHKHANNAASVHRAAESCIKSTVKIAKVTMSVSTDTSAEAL
T2 sequence (P34972 whole entry): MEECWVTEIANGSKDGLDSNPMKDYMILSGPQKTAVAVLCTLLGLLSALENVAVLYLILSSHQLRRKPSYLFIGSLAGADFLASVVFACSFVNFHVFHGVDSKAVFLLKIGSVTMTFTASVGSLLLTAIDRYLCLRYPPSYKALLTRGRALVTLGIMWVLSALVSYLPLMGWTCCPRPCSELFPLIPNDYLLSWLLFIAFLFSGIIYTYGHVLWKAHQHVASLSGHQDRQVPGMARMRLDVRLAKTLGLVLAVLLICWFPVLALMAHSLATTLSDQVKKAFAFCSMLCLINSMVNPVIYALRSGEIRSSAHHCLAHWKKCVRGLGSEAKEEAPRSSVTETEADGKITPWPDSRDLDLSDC

Row | Structure (SMILES) | Ratio Ki [4] | Ki [5] | Ki [6] | further results
1 | CN1CCCC[C@@H]1Cn1cc(C(=O)c2cc([N+](=O)[O-])ccc2I)c2ccccc21 |  |  |  | Ki [1]: 5000 nM; Ki [2]: 15.1 nM; Ratio Ki [3]: 331
2 | CCCn1c(C)c(C(=O)c2cccc3cc(OC)ccc23)c2ccccc21 | > 333 | > 10000 nM |  | 
3 | COc1ccc2c(c1)c(CCN1CCOCC1)c(C)n2C(=O)c1cccc(Cl)c1Cl |  |  |  | Ratio Ki [3]: 160
4 | O=C(NCC1CCOCC1)c1cnc(Nc2ccc(Cl)cc2Cl)nc1C(F)(F)F [GW842166X] | > 600 |  |  | EC50 [5]: > 30000 nM
5 | CC1CCN(C(=O)c2ccc3c(c2)c2c(n3S(C)(=O)=O)CN(C3CCCC3)C2)CC1 | 35 |  |  | 
6 | CCCN1Cc2c(n(S(=O)(=O)CC)c3ccc(C(=O)N4CCC(C)CC4)cc23)C1 | 54 |  |  | 
7 | CCS(=O)(=O)n1c2c(c3cc(C(=O)N4CCC(OC)CC4)ccc31)CN(C1CCCC1)C2 | 77 |  |  | 
8 | CCCCCCC(C)(C)c1cc(OC)c(C2(O)CCOCC2)c(OC)c1 | > 29 | > 10000 nM | 342 nM | 
9 | CC(=O)n1c2c(c3cc(C(=O)N4CCC(C)CC4)ccc31)CN(C1CCCC1)C2 | 26 |  |  | 
10 | CCCn1cc(C(=O)c2ccc(C)c3ccccc23)c2ccccc21 | 173 | 1050 nM |  | 
11 | CCCCCCC(C)(C)c1cc(OC)c([C@@]2(O)CCC[C@@H](C)C2)c(OC)c1 | 220 | 5060 nM | 23 nM | 
12 | CCCCCN(CCCCC)C(=O)c1ccccc1C(=O)Nc1ccc(Br)cc1 | > 2 | > 50 nM | < 25 nM | 
13 | CCCCCCC(C)(C)c1cc(OC)c([C@H]2C=C(CO)[C@@H]3C[C@H]2C3(C)C)c(OC)c1 |  |  |  | Ki [1]: 10000 nM
14 | Cc1cccc(-c2nnc(SCC(=O)NC3CCCCC3)n2Cc2ccccc2)c1 | > 2 | > 50 nM | < 25 nM | 
15 | CCCCCn1c(C)c(C(=O)c2c(OC)ccc3ccccc23)c2ccccc21 | 34 | 1380 nM |  | 
16 | COc1ccc2c(c1)c(CN1CCOCC1)c(C)n2C(=O)c1cccc(Cl)c1Cl | 153 |  |  | 
17 | CCCCCC(C)(C)c1cc(OC)c2c(c1)OC(C)(C)[C@@H]1CCC(C)=C[C@@H]21 | 174 |  |  | 
18 | CCOc1ccc(N(CC(=O)N[C@@H](C)CC)S(=O)(=O)c2ccc(Br)cc2)cc1 | > 2 | > 50 nM | < 25 nM | 
19 | CCc1ccccc1NC(=O)CSc1nnc(-c2ccccc2OC)n1-c1ccccc1 | > 23 | > 50 nM | 2.1 nM | 
20 | COc1ccc2c(c1)c(CC(=O)N1CCOCC1)c(C)n2C(=O)c1cccc(Cl)c1Cl | 146 |  |  | 
21 | CCCCSc1nc2c(c(=O)n1CCc1ccccc1)C1(CCCC1)Cc1ccccc1-2 | > 2 | > 50 nM | < 25 nM | 
22 | CCCCCCc1cc(O)c2c(c1)OC(C)(C)C1=C2CCN(C)C1 | > 27 | > 50 nM | 1.78 nM | Activity [7]: Partial agonist
23 | CCCCCCC(C)(C)c1cc(O)c2c(c1)oc(=O)c1ccc(O)cc12 | 488 | 400 nM | 0.82 nM | 
24 | CCCCCn1cc(C(=O)c2cc3ccccc3cc2OC)c2ccccc21 |  |  |  | Ki [1]: 381 nM; Ki [2]: 7.2 nM; Ratio Ki [3]: 53
25 | CCCC(C)(C)c1ccc2c(c1)OC(C)(C)[C@@H]1CC=C(C)C[C@@H]21 | 35 | 0.797 nM | 0.023 nM | Ki [1]: 677 nM; Ki [2]: 3.4 nM; Ratio Ki [3]: 199
26 | COc1ccc(OC)c(N(CC(=O)NCc2ccncc2)S(=O)(=O)c2ccc(C)cc2)c1 | > 37 | > 50 nM | 1.35 nM | 
